Assay outcomes from PubChem BioAssay.
This is a sample that favours compounds with a hit; in the whole collection about 3.8% have one here.
RAM network inh: yeast RAM network inhibition | S. cerevisiae dse1pr::URA3 reporter, 5-FOA growth OD615, 2 d; analog-sensitive cbk1-as2 kinase mutant strain | 1.8% of 190,000 active | AID 868 | inhibition, % at 50 µM;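 active = inhibition above a set limit, 3 SD over mean compound inhibition, cut at about 8.4% in these data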;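 note: inhibition rescues growth on 5-FOA so higher OD means more RAM inhibition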
NPY1 pot ag: potentiates or activates human NPY-Y1 receptor. AID 1304. NPY-Y1 expressing cells, potentiator/agonist activation. 0.37% of 220,000 active. P25929. activation, % at 3.6 µM; in the data active = activation above about 33%, passing the limit was not always enough;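 note: cells stimulated with NPY at EC10 then isoproterenol at EC100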
INS promoter inh: TRM-6 insulin promoter activity inhibition | TRM-6 cells, insulin promoter-eGFP reporter, imaging; reporter expression induced with tamoxifen | inhibition, % at 2 µM | 0.9% of 130,000 active | AID 1273;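 active = inhibition above the mean plus 3 SD, with well images judged a real hit on visual review, cut at about 60% in these data, passing the limit was not always enough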
NPY-Y1 antag: NPY-Y1 (human) receptor antagonism; P25929; HEK293-CNG Y1 cells, membrane potential fluorescence; NPY at EC95, then isoproterenol; inhibition, % at 3.6 µM; 1% of 200,000 active;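 active = inhibition above the campaign mean inhibition of all tested compounds plus 3 SD, cut at about 20% in these data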
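Assay system: HEK293 cells with Y1 receptor plus CNG channel | Probe or stimulus: NPY (25 nM), isoproterenol (1 µM), Ro 20-1724 (25 µM) | Timing: Compound incubation 1 h at room temperature, readout 45 min post-stimulation | Measured by: Membrane-potential fluorescent dye readout | Benchmarks: High control isoproterenol alone, low control NPY with isoproterenol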
NPY-Y2 PAM-ag: human NPY-Y2 potentiation or agonism, primary screen; 0.45% of 220,000 active; P49146; activation, % at 3.6 µM; cells expressing NPY-Y2, potentiator/agonist read-out; in the data active = activation above about 27%;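 note: cells stimulated with NPY near EC25 plus isoproterenol at EC100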
Target sequence (P49146 whole entry, looked up): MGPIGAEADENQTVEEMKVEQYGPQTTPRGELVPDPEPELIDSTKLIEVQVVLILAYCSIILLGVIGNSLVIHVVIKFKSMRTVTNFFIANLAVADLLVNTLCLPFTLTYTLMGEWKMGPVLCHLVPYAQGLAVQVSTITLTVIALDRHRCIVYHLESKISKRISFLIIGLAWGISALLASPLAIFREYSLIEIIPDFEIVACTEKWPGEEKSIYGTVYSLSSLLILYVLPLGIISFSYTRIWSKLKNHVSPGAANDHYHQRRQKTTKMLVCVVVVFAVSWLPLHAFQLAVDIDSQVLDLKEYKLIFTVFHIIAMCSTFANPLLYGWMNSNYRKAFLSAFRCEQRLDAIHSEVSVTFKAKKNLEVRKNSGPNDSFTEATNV
NPY-Y2 antag: NPY-Y2 (human) receptor antagonism | P49146 | NPY-Y2 expressing cells, antagonist mode | inhibition, % at 2.7 µM | 0.99% of 140,000 active | AID 793; in the data active = inhibition above about 17%
NPY-Y2 pot conf: confirmation of human NPY-Y2 receptor potentiators or agonists | activation, % at 3.6 µM | shares compounds with NPY-Y2 PAM-ag | 20% of 450 active | cell-based NPY-Y2 potentiator/agonist assay; in the data active = activation above about 33%
NPY-Y1 counter: NPY-Y1 potentiation or agonism as NPY-Y2 counter-screen; Y1 HEK293-CNG cells, membrane potential fluorescence; 20% of 450 active; shares compounds with NPY-Y2 PAM-ag; activation, % at 3.6 µM; in the data active = activation above about 45%;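 note: cells stimulated with submaximal NPY then isoproterenol with phosphodiesterase inhibitor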
NPY-Y1 agonist 2: counter-screen for NPY-Y2 potentiators: agonists of human NPY-Y1; shares compounds with NPY-Y2 PAM-ag; HEK293 Y1-CNGC, membrane potential fluorescence, agonism; activation, % at 3.6 µM; 37% of 450 active;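 active = activation above the mean of DMSO-only control wells plus 3 SD, cut at about 18% in these data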;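 note: cells stimulated with 1 µM isoproterenol plus the PDE inhibitor Ro 20-1724; Y1 agonists lower the membrane potential dye signal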
CNGC inh: blocks CNG channel activity, counter-screen for NPY-Y2 potentiators | shares compounds with NPY-Y2 PAM-ag | HEK293-CNG parental, isoproterenol cAMP, membrane potential fluorescence | inhibition, % at 3.6 µM | 32% of 450 active | AID 1703;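 active = inhibition above the control-well mean plus 3 SD of those wells, cut at about 22% in these data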
Y2 agonist ctr: counter-screen for NPY-Y2 potentiators: agonists of human NPY-Y2. HEK293 Y2/CNGC cells, membrane potential fluorescence, agonist mode. shares compounds with NPY-Y2 PAM-ag. activation, % at 3.6 µM. 56% of 450 active;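 active = activation above the mean of solvent-only control wells plus 3 SD, cut at about 10% in these data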;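 note: cells stimulated by isoproterenol with no NPY added so direct agonism is tested; agonism lowers probe fluorescence through less cAMP and CNG channel opening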
Numbers stand for hits; 0 = inactive; - = no result shown.

SMILES	RAM network inh	NPY1 pot ag	INS promoter inh	NPY-Y1 antag	NPY-Y2 PAM-ag	NPY-Y2 antag	NPY-Y2 pot conf	NPY-Y1 counter	NPY-Y1 agonist 2	CNGC inh	Y2 agonist ctr
CC(=O)c1ccc(NC(=O)C2CCCN(C(=O)c3ccc(Cl)cc3)C2)cc1 (stereo not given)	0	0	0	0	28.2	-	0	0	29.0	30.1	30.1
O=C(CN(Cc1ccccc1)S(=O)(=O)c1ccc(Br)cc1)NCc1ccco1	0	0	0	0	0	0	-	-	-	-	-
CCN1C(=O)C2(C(C#N)=C(N)Oc3n[nH]c(-c4ccc(Cl)cc4)c32)c2ccccc21 (stereo not given)	0	0	0	0	39.1	0	44.1	58.0	50.6	24.4	36.2
Nc1ccccc1NC1CCCCC1	0	0	0	0	36	-	0	0	0	26	24
CCOC(=O)Nc1nnc(-c2cccc(OC)c2)s1	0	0	0	0	48.8	0	0	0	24.7	0	0
NC1=NC(=O)/C(=C/c2cn(CCC(=O)O)nc2-c2ccc(F)cc2)S1	0	0	0	0	0	0	-	-	-	-	-
COc1cc(OC)cc(C(=O)N[C@H](C(=O)OCc2cc(=O)oc3cc(C)ccc23)C(C)C)c1	0	0	0	0	0	0	-	-	-	-	-
CC1(C)CC2CC(C)(CN2C(=O)COC(=O)c2n[nH]c(=O)c3ccccc23)C1 (stereo not given)	0	0	0	0	0	0	-	-	-	-	-
O=[N+]([O-])c1cc(C(F)(F)F)ccc1NCCNC(=S)Nc1ccc(Cl)cc1	0	0	0	0	36	0	36	0	39	23	46
S=C1NCN(CCc2ccccc2)CN1	-	0	-	-	73	-	0	0	0	0	0
CC(C)OC(=O)C(C)Nc1n[nH]c(=S)[nH]c1=O (stereo not given)	0	0	-	0	73	-	0	0	0	0	11
O=[N+]([O-])c1cc(C(F)(F)F)cc([N+](=O)[O-])c1NCc1cccnc1	0	0	-	0	0	0	-	-	-	-	-
Oc1ccccc1Nc1nc(NCc2ccccc2)c2ccccc2n1	0	0	-	0	36	-	47	56	45	48	45
CCOC(=O)c1ccccc1Cc1nc2ccccc2c(=O)[nH]1	0	0	-	0	0	0	-	-	-	-	-
CCOC(=O)N1CCN(C(=O)c2oc3ccc(S(=O)(=O)N4CCCCC4)cc3c2C)CC1	0	0	-	0	0	0	-	-	-	-	-
CCOC(=O)N1CCN(CC(O)COCc2ccc(OC)c(OC)c2)CC1 (stereo not given)	0	0	0	0	0	0	-	-	-	-	-
COC(=O)c1[nH]c2ccc(Br)cc2c1NC(=O)CN1CCN(C2CCCCC2)CC1	0	0	0	0	33	0	43	57	28	49	33
COc1ccc(CCNC(=O)c2ccc3c(SCC(=O)O)c4c(nc3c2)CCCC4)cc1OC	0	0	0	0	0	-	-	-	-	-	-
COc1cc(/C=C2/C(=N)N3C(c4ccccc4)=CSC3=NC2=O)ccc1OCC(=O)O	-	0	-	-	0	-	-	-	-	-	-
Cc1ccc(S(=O)(=O)Nc2ccc(S(=O)(=O)NC(C)(C)C)cc2)cc1	0	0	0	0	0	0	-	-	-	-	-
Fc1ccc(C2=Nn3c(nnc3-c3ccco3)SC2)cc1	-	0	-	-	0	-	-	-	-	-	-
COc1ccc2c(c1)c(CC(=O)Nc1nnc(C3CC3)s1)c(C)n2C(=O)c1ccc(Cl)cc1	-	0	-	-	48.9	-	0	0	21.0	0	12.0
CCOC(=O)C(CC)Sc1nnc(COc2ccc(C)cc2)n1-c1ccccc1 (stereo not given)	0	0	0	0	0	0	-	-	-	-	-
Cc1nnc(SCC(=O)N2CCCC2)n(N)c1=O	0	0	0	0	0	-	-	-	-	-	-
NC(=O)C1CCN(CC(=O)Nc2cccc(C(=O)Nc3cccc(C(F)(F)F)c3)c2)CC1	0	0	-	0	41.4	0	0	0	0	0	0
SMILES	RAM network inh	NPY1 pot ag	INS promoter inh	NPY-Y1 antag	NPY-Y2 PAM-ag	NPY-Y2 antag	NPY-Y2 pot conf	NPY-Y1 counter	NPY-Y1 agonist 2	CNGC inh	Y2 agonist ctr
COc1ccc(N=c2cc(-c3ccc(OC)cc3)oc3ccccc23)cc1	0	0	0	0	30	0	52	74	61	53	54
CCOc1ccc(N/C(SCc2cccc([N+](=O)[O-])c2)=C(/C#N)C(N)=O)cc1	0	0	-	0	0	-	-	-	-	-	-
Cc1cc(C)c2cc(C#N)c(SCC(=O)Nc3ccc4c(c3)OCO4)nc2c1	-	0	-	-	0	-	-	-	-	-	-
O=C1c2cccc3cccc(c23)C(=O)N1CC1CCN(CC(O)COCc2ccc3c(c2)OCO3)CC1 (stereo not given)	0	0	0	0	50	0	75	90	21	0	65
Cc1ccc(S(=O)(=O)Nc2ccc(NC(=O)c3c(F)c(F)c(F)c(F)c3F)cc2)cc1	0	0	0	0	34.9	-	0	0	26.5	27.7	23.7
Cc1ccc(C)c(Nc2nc(N)c3ccccc3n2)c1	0	0	-	0	36.4	-	63.5	81.6	43.7	57.6	55.5
COc1cc(C(=O)NNC2=CC(=O)CC(C)(C)C2)cc(OC)c1OC	0	0	-	0	43.7	0	0	0	0	0	0
CCOC(=O)c1cnc2ccc(OCC)cc2c1NCc1cccnc1	0	0	0	0	0	0	-	-	-	-	-
CCCn1c(CCC(=O)O)nc2cc(S(N)(=O)=O)ccc21	-	0	-	-	104.2	-	0	0	0	0	0
Cc1c(C=O)c2ccccn2c1C(=O)c1cccc([N+](=O)[O-])c1	0	0	0	0	0	-	-	-	-	-	-
COc1cccc(OC)c1C(=O)OCC(=O)Nc1ccc(OC(F)(F)F)cc1	0	0	-	0	0	0	-	-	-	-	-
CCC(C)C(NC(=O)c1ccc(Cl)cc1)C(=O)Nc1cccnc1 (stereo not given)	0	0	-	0	0	-	-	-	-	-	-
CC1=NC(=O)C(N=Nc2ccccc2C(=O)O)N1c1ccccc1 (stereo not given)	0	0	-	0	29.9	-	0	0	0	0	14.5
CC(C)C(c1nnnn1C1CCCCC1)N1CCc2ccccc21 (stereo not given)	0	0	0	0	59	0	0	0	0	0	0
COc1cccc(NC(=O)c2cccc(OC)c2OC)c1	0	0	0	0	0	0	-	-	-	-	-
Cc1ccccc1NC(=S)N1CCN(Cc2ccc3c(c2)OCO3)CC1	0	0	-	0	0	0	-	-	-	-	-
COc1ccc(NC(=S)NC(NC(=O)c2cccc(Cl)c2)C(Cl)(Cl)Cl)c([N+](=O)[O-])c1 (stereo not given)	0	0	0	0	37	0	0	0	20	0	33
CCCOC(=O)NC(CC)COC(=O)Nc1cccc(C)c1C (stereo not given)	0	0	-	0	33	0	0	0	0	0	0
